In ChEMBL document CHEMBL4118021, “Studies of TAK1-centered polypharmacology with novel covalent TAK1 inhibitors” (Bioorg Med Chem, 2017):
Active and inactive are the calls of the source. The calls are words filed in the database; no cut-off is given here.

Tests used:
[1] = target: Translocon-associated protein subunit delta (Homo sapiens) (UniProt P51571); test: Binding affinity to SSR4 in human NCI-H23 cells at 1 uM by mass spectrometry based pull down assay; format: cell-based
[2] = target: Citrate synthase, mitochondrial (Homo sapiens) (UniProt O75390); test: Binding affinity to CS in human NCI-H23 cells at 1 uM by mass spectrometry based pull down assay; format: cell-based
[3] = target: E3 ubiquitin-protein ligase UBR4 (Homo sapiens) (UniProt Q5T4S7); test: Binding affinity to UBR4 in human NCI-H358 cells at 1 uM by mass spectrometry based pull down assay; format: cell-based
[4] = target: Glyoxylate reductase/hydroxypyruvate reductase (Homo sapiens) (UniProt Q9UBQ7); test: Binding affinity to GRHPR in human NCI-H23 cells at 1 uM by mass spectrometry based pull down assay; format: cell-based
[5] = target: Small proline-rich protein 3 (Homo sapiens) (UniProt Q9UBC9); test: Binding affinity to SPRR3 in human NCI-H358 cells at 1 uM by mass spectrometry based pull down assay; format: cell-based
[6] = target: 5'-nucleotidase domain-containing protein 1 (Homo sapiens) (UniProt Q5TFE4); test: Binding affinity to NT5DC1 in human NCI-H23 cells at 1 uM by mass spectrometry based pull down assay; format: cell-based
[7] = target: Thymidylate kinase (Homo sapiens) (UniProt P23919); test: Binding affinity to DTYMK in human NCI-H358 cells at 1 uM by mass spectrometry based pull down assay; format: cell-based
[8] = target: Citrate synthase, mitochondrial (Homo sapiens) (UniProt O75390); test: Binding affinity to CS in human NCI-H358 cells at 1 uM by mass spectrometry based pull down assay; format: cell-based
[9] = target: Aspartyl aminopeptidase (Homo sapiens) (UniProt Q9ULA0); test: Binding affinity to DNPEP in human NCI-H23 cells at 1 uM by mass spectrometry based pull down assay; format: cell-based
[10] = target: T1, 80S Ribosome (Homo sapiens) (UniProt P08865+P42677+P62753+P15880+P23396+P61247+P62701+P22090+P46782+P62081+P62241+P46781+P46783+P62280+P25398+P62277+P62263+P62841+P62244+P62249+P08708+P62269+P39019+P60866+P63220+P62266+P62847+P62851+P62854+P62979+P62857+P62273+P62861+P39023+P36578+P46777+Q02878+P18124+P62424+P62917+P32969+P27635+P62906+P62913+P30050+P26373+P40429+P50914+P61313+P18621+Q07020+Q02543+P84098+P46778+P35268+P62829+P62750+P83731+P61254+P61353+P46776+P46779+P47914+P62888+P62899+P62910+P49207+P42766+P18077+Q9Y3U8+P83881+P61927+P61513+P63173+P62891+P62945+P05388+P05386); test: Binding affinity to RPL10 in human NCI-H358 cells at 1 uM by mass spectrometry based pull down assay; format: cell-based
[11] = target: T1, 80S Ribosome (Homo sapiens); test: Binding affinity to RPS9 in human NCI-H358 cells at 1 uM by mass spectrometry based pull down assay; format: cell-based
[12] = target: T-complex protein 1 subunit theta (Homo sapiens) (UniProt P50990); test: Binding affinity to CCT8 in human NCI-H358 cells at 1 uM by mass spectrometry based pull down assay; format: cell-based
[13] = target: Histone H3.2 (Homo sapiens) (UniProt Q71DI3); test: Binding affinity to HIST2H3A in human NCI-H23 cells at 1 uM by mass spectrometry based pull down assay; format: cell-based
[14] = target: RuvB-like 1 (Homo sapiens) (UniProt Q9Y265); test: Binding affinity to RUVBL1 in human NCI-H358 cells at 1 uM by mass spectrometry based pull down assay; format: cell-based
[15] = target: Glycogen synthase kinase-3 alpha (Homo sapiens) (UniProt P49840); test: Binding affinity to GSK3A in human NCI-H358 cells at 1 uM by mass spectrometry based pull down assay; format: cell-based
[16] = target: Protein disulfide-isomerase A4 (Homo sapiens) (UniProt P13667); test: Binding affinity to PDIA4 in human NCI-H23 cells at 1 uM by mass spectrometry based pull down assay; format: cell-based
[17] = target: Src substrate cortactin (Homo sapiens) (UniProt Q14247); test: Binding affinity to CTTN in human NCI-H23 cells at 1 uM by mass spectrometry based pull down assay; format: cell-based
[18] = target: T2, Mitogen-activated protein kinase kinase kinase 7 (Homo sapiens) (UniProt O43318); test: Binding affinity to MAP3K7 in human NCI-H358 cells at 1 uM by mass spectrometry based pull down assay; format: cell-based
T2 sequence (whole entry): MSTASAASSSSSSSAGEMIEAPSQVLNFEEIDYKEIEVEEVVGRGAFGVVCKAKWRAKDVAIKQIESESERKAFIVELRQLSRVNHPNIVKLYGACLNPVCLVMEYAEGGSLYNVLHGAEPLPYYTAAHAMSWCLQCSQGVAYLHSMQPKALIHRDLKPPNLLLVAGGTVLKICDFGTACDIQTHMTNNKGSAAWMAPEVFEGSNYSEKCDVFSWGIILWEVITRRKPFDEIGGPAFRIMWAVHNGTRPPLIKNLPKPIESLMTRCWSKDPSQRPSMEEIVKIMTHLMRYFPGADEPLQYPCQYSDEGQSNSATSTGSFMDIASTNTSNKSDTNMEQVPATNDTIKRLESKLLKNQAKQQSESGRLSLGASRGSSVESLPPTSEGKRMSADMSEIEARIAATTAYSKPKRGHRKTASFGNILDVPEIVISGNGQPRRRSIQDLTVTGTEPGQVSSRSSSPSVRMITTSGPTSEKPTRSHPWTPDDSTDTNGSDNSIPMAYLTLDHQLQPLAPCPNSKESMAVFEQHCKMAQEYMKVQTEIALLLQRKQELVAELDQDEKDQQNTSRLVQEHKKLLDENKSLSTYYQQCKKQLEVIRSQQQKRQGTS

[19] = target: T2, Mitogen-activated protein kinase kinase kinase 7 (Homo sapiens); test: Inhibition of TAK1 in RA patient-derived synovial fibroblasts assessed as inhibition of TNFalpha-induced cytokine secretion at 3 uM preincubated for 3 hrs followed by TNFalpha stimulation measured after 18 hrs by sandwich immunoassay
Summary of the method: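 Primary RA synovial fibroblasts (donor RA2159) seeded 1000 cells/well and grown ~24 h at 37 °C, 5% CO2. Starved overnight in basal medium, then ~4 h in basal medium with 0.1% BSA. Two adjacent wells pooled per replicate, in biological duplicate. Supernatants diluted 1:3 and run on Luminex 27-plex/21-plex sandwich immunoassays for 48 analytes, with spiked-ligand and mock-supernatant background controls.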

[20] = target: Macrophage-stimulating protein receptor (Homo sapiens) (UniProt Q04912); test: Inhibition of RON in human SKCO1 cells at 1 uM after 4 hrs using biotin labeled IQCAIKSLSR probe by mass-spectrometric analysis relative to control; format: cell-based
Sequence of Macrophage-stimulating protein receptor (Homo sapiens) (Q04912 25-304 limits assumed): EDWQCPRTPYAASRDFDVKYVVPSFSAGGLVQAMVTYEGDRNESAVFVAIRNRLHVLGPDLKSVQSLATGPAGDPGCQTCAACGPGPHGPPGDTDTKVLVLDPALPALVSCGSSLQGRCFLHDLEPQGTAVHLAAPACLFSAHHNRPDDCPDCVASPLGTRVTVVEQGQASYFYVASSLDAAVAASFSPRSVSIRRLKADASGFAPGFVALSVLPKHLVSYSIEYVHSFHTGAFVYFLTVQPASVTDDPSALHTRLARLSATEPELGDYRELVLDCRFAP
Sequence of Macrophage-stimulating protein receptor (Homo sapiens) (Q04912 310-1400 limits assumed): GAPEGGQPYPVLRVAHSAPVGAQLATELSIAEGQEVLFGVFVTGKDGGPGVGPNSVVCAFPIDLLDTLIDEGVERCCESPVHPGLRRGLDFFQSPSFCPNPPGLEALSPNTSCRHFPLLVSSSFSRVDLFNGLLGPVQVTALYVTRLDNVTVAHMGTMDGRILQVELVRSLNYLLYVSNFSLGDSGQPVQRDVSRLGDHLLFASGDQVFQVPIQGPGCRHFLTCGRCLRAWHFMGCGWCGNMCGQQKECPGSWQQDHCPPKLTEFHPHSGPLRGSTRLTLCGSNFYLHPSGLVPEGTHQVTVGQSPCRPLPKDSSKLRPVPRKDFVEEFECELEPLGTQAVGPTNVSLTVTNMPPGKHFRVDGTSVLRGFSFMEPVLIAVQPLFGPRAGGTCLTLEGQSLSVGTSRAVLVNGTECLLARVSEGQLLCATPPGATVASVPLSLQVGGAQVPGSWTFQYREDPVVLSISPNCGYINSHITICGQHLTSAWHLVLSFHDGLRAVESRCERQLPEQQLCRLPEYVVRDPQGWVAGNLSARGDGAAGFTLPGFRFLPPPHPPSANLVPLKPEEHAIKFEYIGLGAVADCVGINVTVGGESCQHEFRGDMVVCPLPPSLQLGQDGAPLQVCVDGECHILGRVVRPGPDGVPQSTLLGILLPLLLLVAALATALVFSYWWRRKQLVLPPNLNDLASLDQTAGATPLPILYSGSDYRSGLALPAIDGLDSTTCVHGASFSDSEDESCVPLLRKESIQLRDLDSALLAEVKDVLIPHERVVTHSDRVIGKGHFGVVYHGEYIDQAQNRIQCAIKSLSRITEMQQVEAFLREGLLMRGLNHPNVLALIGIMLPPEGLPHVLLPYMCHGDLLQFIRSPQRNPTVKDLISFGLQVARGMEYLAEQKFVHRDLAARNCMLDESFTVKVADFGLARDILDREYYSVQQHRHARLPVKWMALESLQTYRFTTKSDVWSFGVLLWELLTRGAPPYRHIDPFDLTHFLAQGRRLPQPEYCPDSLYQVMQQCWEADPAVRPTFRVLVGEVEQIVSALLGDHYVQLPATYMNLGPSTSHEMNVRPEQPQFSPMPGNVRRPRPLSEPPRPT

Sequence of Citrate synthase, mitochondrial (Homo sapiens) (O75390 whole entry): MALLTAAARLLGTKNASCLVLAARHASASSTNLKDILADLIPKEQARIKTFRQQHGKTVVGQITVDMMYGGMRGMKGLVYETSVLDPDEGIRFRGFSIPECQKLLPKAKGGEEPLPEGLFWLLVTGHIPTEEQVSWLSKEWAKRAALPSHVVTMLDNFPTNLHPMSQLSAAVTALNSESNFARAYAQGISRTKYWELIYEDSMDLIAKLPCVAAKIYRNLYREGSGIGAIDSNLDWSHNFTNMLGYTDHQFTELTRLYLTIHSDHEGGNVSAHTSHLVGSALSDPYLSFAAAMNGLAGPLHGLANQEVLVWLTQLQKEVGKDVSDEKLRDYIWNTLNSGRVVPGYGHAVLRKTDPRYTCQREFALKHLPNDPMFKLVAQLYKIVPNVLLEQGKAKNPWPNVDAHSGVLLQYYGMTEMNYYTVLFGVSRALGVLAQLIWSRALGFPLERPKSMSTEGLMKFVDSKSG
Sequence of Glyoxylate reductase/hydroxypyruvate reductase (Homo sapiens) (Q9UBQ7 whole entry): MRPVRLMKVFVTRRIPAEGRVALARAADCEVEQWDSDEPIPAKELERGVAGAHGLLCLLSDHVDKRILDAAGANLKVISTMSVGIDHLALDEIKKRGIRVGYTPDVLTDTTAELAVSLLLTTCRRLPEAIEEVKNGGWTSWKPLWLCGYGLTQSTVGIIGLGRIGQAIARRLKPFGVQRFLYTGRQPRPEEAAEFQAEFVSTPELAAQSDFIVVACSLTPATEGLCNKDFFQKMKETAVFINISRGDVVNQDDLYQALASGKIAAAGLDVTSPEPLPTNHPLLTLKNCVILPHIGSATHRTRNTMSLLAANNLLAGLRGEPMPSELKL
Sequence of Src substrate cortactin (Homo sapiens) (Q14247 whole entry): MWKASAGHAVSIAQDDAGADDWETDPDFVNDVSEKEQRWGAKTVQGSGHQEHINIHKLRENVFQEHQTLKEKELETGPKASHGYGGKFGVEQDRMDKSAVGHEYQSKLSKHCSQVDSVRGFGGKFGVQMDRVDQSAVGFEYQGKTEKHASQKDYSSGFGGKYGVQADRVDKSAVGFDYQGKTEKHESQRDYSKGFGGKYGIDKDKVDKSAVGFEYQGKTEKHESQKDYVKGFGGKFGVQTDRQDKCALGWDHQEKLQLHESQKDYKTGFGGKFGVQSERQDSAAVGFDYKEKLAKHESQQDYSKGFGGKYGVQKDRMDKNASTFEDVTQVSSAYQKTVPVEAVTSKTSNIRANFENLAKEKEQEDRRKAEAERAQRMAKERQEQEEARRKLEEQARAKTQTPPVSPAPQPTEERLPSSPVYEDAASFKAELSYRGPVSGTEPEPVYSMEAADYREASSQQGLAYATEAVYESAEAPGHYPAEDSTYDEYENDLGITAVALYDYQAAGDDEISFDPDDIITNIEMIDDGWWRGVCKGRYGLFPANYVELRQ
Sequence of T-complex protein 1 subunit theta (Homo sapiens) (P50990 whole entry, one chain of several): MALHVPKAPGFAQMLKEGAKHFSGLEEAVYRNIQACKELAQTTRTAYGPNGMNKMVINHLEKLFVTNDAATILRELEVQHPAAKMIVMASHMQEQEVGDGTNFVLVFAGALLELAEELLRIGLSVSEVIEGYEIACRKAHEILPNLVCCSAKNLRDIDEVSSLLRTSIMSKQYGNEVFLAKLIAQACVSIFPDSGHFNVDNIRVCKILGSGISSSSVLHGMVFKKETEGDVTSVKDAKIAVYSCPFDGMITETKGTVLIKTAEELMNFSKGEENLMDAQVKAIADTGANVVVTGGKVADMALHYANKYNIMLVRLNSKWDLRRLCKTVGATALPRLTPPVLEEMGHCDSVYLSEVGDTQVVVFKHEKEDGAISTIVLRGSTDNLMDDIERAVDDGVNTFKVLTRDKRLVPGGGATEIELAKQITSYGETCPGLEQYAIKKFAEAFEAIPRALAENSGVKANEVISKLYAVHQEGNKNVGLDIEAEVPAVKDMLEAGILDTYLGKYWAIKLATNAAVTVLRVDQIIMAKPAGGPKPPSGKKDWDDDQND
Sequence of Thymidylate kinase (Homo sapiens) (P23919 whole entry): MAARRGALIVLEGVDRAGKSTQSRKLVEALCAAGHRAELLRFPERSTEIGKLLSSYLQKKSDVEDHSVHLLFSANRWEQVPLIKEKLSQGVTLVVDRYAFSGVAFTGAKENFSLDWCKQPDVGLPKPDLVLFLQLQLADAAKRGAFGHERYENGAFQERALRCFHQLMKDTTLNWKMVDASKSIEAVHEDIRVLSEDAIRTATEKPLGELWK
Sequence of Translocon-associated protein subunit delta (Homo sapiens) (P51571 whole entry): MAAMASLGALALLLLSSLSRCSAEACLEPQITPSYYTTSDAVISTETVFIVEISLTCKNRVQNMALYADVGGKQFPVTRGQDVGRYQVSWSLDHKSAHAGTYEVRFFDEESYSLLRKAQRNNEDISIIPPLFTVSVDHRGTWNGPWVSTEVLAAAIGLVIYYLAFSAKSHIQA
Sequence of RuvB-like 1 (Homo sapiens) (Q9Y265 whole entry): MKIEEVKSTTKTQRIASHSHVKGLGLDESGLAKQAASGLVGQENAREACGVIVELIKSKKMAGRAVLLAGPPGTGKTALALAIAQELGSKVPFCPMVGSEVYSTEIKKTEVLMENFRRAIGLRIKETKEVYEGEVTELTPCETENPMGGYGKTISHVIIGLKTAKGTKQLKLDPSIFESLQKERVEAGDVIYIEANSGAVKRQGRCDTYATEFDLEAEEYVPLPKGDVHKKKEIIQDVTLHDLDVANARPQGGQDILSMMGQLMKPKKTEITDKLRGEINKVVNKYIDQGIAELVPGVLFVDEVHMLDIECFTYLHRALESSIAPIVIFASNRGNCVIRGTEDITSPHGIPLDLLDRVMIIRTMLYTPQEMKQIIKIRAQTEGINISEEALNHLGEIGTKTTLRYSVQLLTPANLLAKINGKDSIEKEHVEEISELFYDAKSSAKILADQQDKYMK
Sequence of Protein disulfide-isomerase A4 (Homo sapiens) (P13667 whole entry): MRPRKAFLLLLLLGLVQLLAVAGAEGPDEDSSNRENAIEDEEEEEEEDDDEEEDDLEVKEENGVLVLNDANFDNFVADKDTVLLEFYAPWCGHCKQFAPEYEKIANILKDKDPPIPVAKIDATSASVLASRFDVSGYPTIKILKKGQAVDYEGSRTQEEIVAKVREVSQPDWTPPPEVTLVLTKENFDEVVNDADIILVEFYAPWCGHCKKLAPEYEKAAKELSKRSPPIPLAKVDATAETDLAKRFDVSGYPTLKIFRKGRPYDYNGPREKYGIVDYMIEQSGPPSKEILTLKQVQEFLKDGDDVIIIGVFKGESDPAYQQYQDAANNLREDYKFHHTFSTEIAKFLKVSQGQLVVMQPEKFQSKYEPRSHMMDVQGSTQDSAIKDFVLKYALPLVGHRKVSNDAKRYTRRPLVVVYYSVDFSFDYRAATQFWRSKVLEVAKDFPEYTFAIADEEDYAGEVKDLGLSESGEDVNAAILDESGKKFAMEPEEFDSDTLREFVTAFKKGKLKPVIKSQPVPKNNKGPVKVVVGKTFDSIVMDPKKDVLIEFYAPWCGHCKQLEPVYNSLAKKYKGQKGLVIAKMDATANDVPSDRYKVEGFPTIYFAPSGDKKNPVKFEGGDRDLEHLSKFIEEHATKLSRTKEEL
Sequence of Small proline-rich protein 3 (Homo sapiens) (Q9UBC9 whole entry, the tested form may be a part): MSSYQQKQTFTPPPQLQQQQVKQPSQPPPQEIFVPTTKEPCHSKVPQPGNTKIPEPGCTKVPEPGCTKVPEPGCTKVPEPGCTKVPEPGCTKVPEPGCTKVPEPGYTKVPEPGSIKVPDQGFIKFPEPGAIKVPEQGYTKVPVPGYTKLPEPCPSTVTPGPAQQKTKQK

Compound	Activity [1]	Activity [2]	Activity [3]	Activity [4]	Activity [5]	Activity [6]	Activity [7]	Activity [8]	Activity [9]	Activity [10]	Activity [11]	Activity [12]	Activity [13]	Activity [14]	Activity [15]	Activity [16]	Activity [17]	Activity [18]	inhibition [19]	inhibition [20] [%]
C=CC(=O)Nc1ccccc1Nc1nc(Nc2ccc(N3CCN(CCOCCOCCOCCNC(=O)CCCC[C@@H]4SC[C@@H]5NC(=O)N[C@@H]54)CC3)cc2)ncc1Cl	Active	Active	Active	Active	Active	Active	Active	Active	Active	Active	Active	Active	Active	Active	Active	Active	Active	Active		
C=CC(=O)Nc1ccccc1Oc1nc(Nc2cnn(CCOC)c2)ncc1Cl																			Active	-4.2
